These results are taken from ChEMBL document CHEMBL1158964, “Isolation and cytotoxicity of two new flavonoids from Chrysosplenium grayanum and related flavonols” (1991).

In the test the test system is KB. Briefly: Cytotoxicity against human KB cells after 72 hrs. It counts as functional. Particulars: read-out: ED50 (the source's name). A digest of the protocol: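 KB cells kept in MEM with 5% fetal calf serum; assay run largely per NCI guidelines in 24-well plates in a CO₂ incubator. Cells assayed after 72 h by a literature procedure. ED₅₀ estimated from semi-log plots of sample concentration (μg/ml) against percent viable cells; three determinations.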

Each structure is given as a SMILES string. Values after ≈ are worked out from the molar mass of the structure shown. Bounds are passed on as bounds.

For `COC(=O)c1cc(O)c(OC)c(O)c1`, the EC50 amounted to 8.62 µg/mL (≈ 43.5 µM).

For `COc1cc(O)c2c(=O)c(OC)c(-c3cc(O)c(OC)cc3OC)oc2c1` [CHRYSOSPLENOL G], the EC50 amounted to 8.61 µg/mL (≈ 23 µM). The value for `COc1cc2oc(-c3ccc(O)c(O)c3)c(OC)c(=O)c2c(O)c1OC` [CHRYSOSPLENOL D] was 13.9 µg/mL (≈ 38.7 µM). `COc1cc(-c2oc3cc(OC)c(O)c(O)c3c(=O)c2OC)ccc1O` [CHRYSOSPLENOL C]: the EC50 stood at 11.2 µg/mL (≈ 31.1 µM). For `COc1cc(-c2oc3cc(OC)c(OC)c(O)c3c(=O)c2OC)ccc1O` [CHRYSOSPLENOL B] the value was 7.42 µg/mL (≈ 19.8 µM); for `COc1cc(O)c2c(=O)c(OC)c(-c3cc(OC)c(OC)cc3O)oc2c1` [CHRYSOSPLENOL E], greater than 25 µg/mL; for `COc1cc(O)c2c(=O)c(OC)c(-c3cc(O)c(OC)cc3O)oc2c1` [OXYAYANIN A], 1.99 µg/mL (≈ 5.52 µM). The value for `COc1cc(O)c(-c2oc3cc(OC)c(OC)c(O)c3c(=O)c2OC)cc1OC` [BRICKELLIN] was greater than 25 µg/mL; that for `COc1cc(O)c2c(=O)c(OC)c(-c3cc(OC)c(O)cc3O)oc2c1` [CHRYSOSPLENOL F] was greater than 25 µg/mL; that for `COc1cc(O)c2c(=O)c(OC)c(-c3ccc(OC)c(OC)c3)oc2c1` [RETUSIN] was greater than 25 µg/mL.
